{"source": "ChEMBL document CHEMBL1123133", "about": "“1H-2-Benzopyran-1-one derivatives, microbial products with pharmacological activity. Conversion into orally active derivatives with antiinflammatory and antiulcer activities” (J Med Chem, 1985)", "key": {"[1]": {"experiment": "Lipid solubility measured as chloroform-water partition coefficient", "format": "physicochemical", "procedure,_shortened": "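Partition between chloroform and 10 mM phosphate buffer pH 7.5 (1:1 volume); drug at 1 mg/mL initially in aqueous phase, shaken 20 min at 20 °C, centrifuged, both phases quantified by HPLC. HCl salts used.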"}, "Rattus norvegicus [2]": {"tested_on": "Rattus norvegicus", "experiment": "Concentration 6d detected in blood of rat 3 hr after an oral dose of 200 mg/kg of the compound", "format": "ADME, organism-based", "set-up": "dose 200 mg/kg, route oral", "settings": "in vivo", "procedure,_shortened": "(§1)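 Male Wistar rats (120–160 g), 5–7 per group, fasted 24 h, given 200 mg/kg orally as aqueous HCl salt formulation (drug/glycerin/HCO-60 1/12/0.05 by weight). Jugular blood taken under ether at 1 or 3 h into citric acid; plasma deproteinized with ethanol (acetone for 5d) and analysed by C18 HPLC at 254 nm. Values recovery-corrected, mean of 6–7 rats.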"}, "Rattus norvegicus [3]": {"tested_on": "Rattus norvegicus", "experiment": "Concentration 1 detected in blood of rat 3 hr after an oral dose of 200 mg/kg; ND is Not Detected.", "format": "ADME, organism-based", "set-up": "dose 200 mg/kg, route oral", "settings": "in vivo", "procedure,_shortened": "as §1"}, "Rattus norvegicus [4]": {"tested_on": "Rattus norvegicus", "experiment": "Concentration 5d detected in blood of rat 1 hr after an oral dose of 200 mg/kg of the compound", "format": "ADME, organism-based", "set-up": "dose 200 mg/kg, route oral", "settings": "in vivo", "procedure,_shortened": "as §1"}, "Rattus norvegicus [5]": {"tested_on": "Rattus norvegicus", "experiment": "Concentration 5d detected in blood of rat 3 hr after an oral dose of 200 mg/kg of the compound", "format": "ADME, organism-based", "set-up": "dose 200 mg/kg, route oral", "settings": "in vivo", "procedure,_shortened": "as §1"}, "Rattus norvegicus [6]": {"tested_on": "Rattus norvegicus", "experiment": "Concentration 6d detected in blood of rat 1 hr after an oral dose of 200 mg/kg of the compound", "format": "ADME, organism-based", "set-up": "dose 200 mg/kg, route oral", "settings": "in vivo", "procedure,_shortened": "as §1"}, "[7]": {"experiment": "Solubility in water, tested as a HCl salt", "format": "physicochemical", "settings": "read-out: S", "procedure,_shortened": "(§2)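 HCl salts suspended in excess in water or 10 mM phosphate buffer pH 7.5, sonicated 10 min at 20 °C to saturation, centrifuged; supernatant quantified by HPLC.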"}, "Rattus norvegicus [8]": {"tested_on": "Rattus norvegicus", "experiment": "% recovery of the compound, compound 1 and compound 6a from whole blood of 7 wistar rats after an oral dose of the compound", "format": "ADME, organism-based", "settings": "in vivo"}, "Rattus norvegicus [9]": {"tested_on": "Rattus norvegicus", "experiment": "Gastroprotective activity as % protection against stress ulcers in 5 rats after an intraperitoneal dose of 25 mg/kg", "format": "functional", "procedure,_shortened": "(§3)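 Stress ulcer by restraint and water immersion: male Wistar rats (160–180 g), fasted 24 h, given test compound po or ip as HCl salt in aqueous glycerin/HCO-60 formulation (1/12/0.05 by weight). Vehicle-only controls. After 1 h, restrained in net cage and immersed in 21 °C water for 6 h. Percent ulcer inhibition calculated; five rats per dose.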"}, "Rattus norvegicus [10]": {"tested_on": "Rattus norvegicus", "experiment": "Gastroprotective activity as % protection against stress ulcers in 5 rats after an intraperitoneal dose of 50 mg/kg", "format": "functional", "procedure,_shortened": "as §3"}, "Rattus norvegicus [11]": {"tested_on": "Rattus norvegicus", "experiment": "Gastroprotective activity as % protection against stress ulcers in 5 rats after an oral dose of 100 mg/kg", "format": "functional", "procedure,_shortened": "as §3"}, "Rattus norvegicus [12]": {"tested_on": "Rattus norvegicus", "experiment": "Gastroprotective activity as % protection against stress ulcers in 5 rats after an oral dose of 12.5 mg/kg", "format": "functional", "procedure,_shortened": "as §3"}, "Rattus norvegicus [13]": {"tested_on": "Rattus norvegicus", "experiment": "Gastroprotective activity as % protection against stress ulcers in 5 rats after an oral dose of 25 mg/kg", "format": "functional", "procedure,_shortened": "as §3"}, "Rattus norvegicus [14]": {"tested_on": "Rattus norvegicus", "experiment": "Gastroprotective activity as % protection against stress ulcers in 5 rats after an oral dose of 50 mg/kg", "format": "functional", "procedure,_shortened": "as §3"}, "[15]": {"experiment": "Solubility in phosphate buffer, tested as a HCl salt", "format": "physicochemical", "procedure,_shortened": "as §2"}, "Rattus norvegicus [16]": {"tested_on": "Rattus norvegicus", "experiment": "Concentration 5a detected in blood of rat 3 hr after an oral dose of 200 mg/kg of the compound", "format": "ADME, organism-based", "set-up": "dose 200 mg/kg, route oral", "settings": "in vivo", "procedure,_shortened": "as §1"}, "Rattus norvegicus [17]": {"tested_on": "Rattus norvegicus", "experiment": "Concentration 6a detected in blood of rat 1 hr after an oral dose of 200 mg/kg of the compound", "format": "ADME, organism-based", "set-up": "dose 200 mg/kg, route oral", "settings": "in vivo", "procedure,_shortened": "as §1"}, "Rattus norvegicus [18]": {"tested_on": "Rattus norvegicus", "experiment": "Concentration 6a detected in blood of rat 3 hr after an oral dose of 200 mg/kg of the compound", "format": "ADME, organism-based", "set-up": "dose 200 mg/kg, route oral", "settings": "in vivo", "procedure,_shortened": "as §1"}, "Rattus norvegicus [19]": {"tested_on": "Rattus norvegicus", "experiment": "% recovery 1 and compound 6a from whole blood of 7 wistar rats after an oral dose of the compound", "format": "ADME, organism-based", "settings": "in vivo"}, "Rattus norvegicus [20]": {"tested_on": "Rattus norvegicus", "experiment": "Concentration 5a detected in blood of rat 1 hr after an oral dose of 200 mg/kg of the compound", "format": "ADME, organism-based", "set-up": "dose 200 mg/kg, route oral", "settings": "in vivo", "procedure,_shortened": "as §1"}}}
{"smiles": "CNc1ccccc1", "values": [{"measurement": "P", "setting": "[1]", "value": "> 19"}]}
{"smiles": "CCCCNC1CC(=O)OC1C(O)C(=O)NC(CC(C)C)C1Cc2cccc(O)c2C(=O)O1", "note": "(stereo not given)", "values": [{"measurement": "Concentration", "setting": "Rattus norvegicus [2]", "value": 1800, "unit": "ng/mL"}, {"measurement": "Concentration", "setting": "Rattus norvegicus [3]", "value": "Not detected"}, {"measurement": "Concentration", "setting": "Rattus norvegicus [4]", "value": 2300, "unit": "ng/mL"}, {"measurement": "Concentration", "setting": "Rattus norvegicus [5]", "value": 2300, "unit": "ng/mL"}, {"measurement": "Concentration", "setting": "Rattus norvegicus [6]", "value": 2000, "unit": "ng/mL"}, {"measurement": "solubility", "setting": "[7]", "value": 100000, "unit": "µg/mL"}, {"measurement": "P", "setting": "[1]", "value": 1700}, {"measurement": "Recovery", "setting": "Rattus norvegicus [8]", "value": 30, "unit": "%"}, {"measurement": "Protection", "setting": "Rattus norvegicus [9]", "value": 44, "unit": "%"}, {"measurement": "Protection", "setting": "Rattus norvegicus [10]", "value": 89, "unit": "%"}, {"measurement": "Protection", "setting": "Rattus norvegicus [11]", "value": 89, "unit": "%"}, {"measurement": "Protection", "setting": "Rattus norvegicus [12]", "value": 17, "unit": "%"}, {"measurement": "Protection", "setting": "Rattus norvegicus [13]", "value": 33, "unit": "%"}, {"measurement": "Protection", "setting": "Rattus norvegicus [14]", "value": 66, "unit": "%"}, {"measurement": "solubility", "setting": "[15]", "value": 370, "unit": "µg/mL"}]}
{"smiles": "CNC1CC(=O)OC1C(O)C(=O)NC(CC(C)C)C1Cc2cccc(O)c2C(=O)O1", "note": "(stereo not given)", "values": [{"measurement": "Concentration", "setting": "Rattus norvegicus [16]", "value": 1200, "unit": "ng/mL"}, {"measurement": "Concentration", "setting": "Rattus norvegicus [17]", "value": 3100, "unit": "ng/mL"}, {"measurement": "Concentration", "setting": "Rattus norvegicus [18]", "value": 1100, "unit": "ng/mL"}, {"measurement": "Recovery", "setting": "Rattus norvegicus [19]", "value": 50, "unit": "%"}, {"measurement": "solubility", "setting": "[7]", "value": 1500, "unit": "µg/mL"}, {"measurement": "P", "setting": "[1]", "value": 3750}, {"measurement": "Protection", "setting": "Rattus norvegicus [9]", "value": 33, "unit": "%"}, {"measurement": "Protection", "setting": "Rattus norvegicus [10]", "value": 56, "unit": "%"}, {"measurement": "Protection", "setting": "Rattus norvegicus [11]", "value": 66, "unit": "%"}, {"measurement": "Protection", "setting": "Rattus norvegicus [12]", "value": 17, "unit": "%"}, {"measurement": "Protection", "setting": "Rattus norvegicus [13]", "value": 11, "unit": "%"}, {"measurement": "Protection", "setting": "Rattus norvegicus [14]", "value": 56, "unit": "%"}, {"measurement": "Concentration", "setting": "Rattus norvegicus [20]", "value": 3800, "unit": "ng/mL"}, {"measurement": "solubility", "setting": "[15]", "value": 990, "unit": "µg/mL"}]}
